In ChEMBL document CHEMBL1139764, “Design, synthesis, and structure-activity relationship studies of new phenolic DNA gyrase inhibitors” (2007):
In brackets after ≈: the same amount, converted by molar mass.

What was measured:
Escherichia coli = assay: Inhibition of Escherichia coli D110 DNA gyrase after 30 mins by supercoiling assay
Staphylococcus aureus [1] = assay: Antibacterial activity against Staphylococcus aureus ATCC 25923 by twofold agar dilution method; assay type: functional
Outline: (§1)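 MIC read as lowest inhibitory level in twofold serial dilutions in Müller–Hinton agar; each spot inoculated with 10^4 CFU.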

Staphylococcus aureus [2] = assay: Antibacterial activity against Staphylococcus aureus Smith by twofold agar dilution method; assay type: functional; outline: as §1
[3] = tested on: Staphylococcus epidermidis; assay: Antibacterial activity against Staphylococcus epidermidis ATCC 14990 by twofold agar dilution method; assay type: functional
Outline: (§2)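 Twofold serial dilutions in Müller–Hinton agar with an inoculum of 10^4 CFU per spot. The read-out is the minimal inhibitory concentration (MIC).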

Streptococcus pyogenes = assay: Antibacterial activity against Streptococcus pyogenes beta-15 by agar dilution method; assay type: functional; outline: as §2
Enterococcus faecium = assay: Antibacterial activity against ampicillin, trimethoprim and vancomycin-resistant Enterococcus faecium vanA E23-8 by twofold agar dilution method; assay type: functional; outline: as §1
Staphylococcus aureus [4] = assay: Antibacterial activity against novobiocin R144I-resistant Staphylococcus aureus ATCC 25923 by agar dilution method; assay type: functional; outline: as §1
Staphylococcus aureus [5] = assay: Antibacterial activity against methicillin and quinolones-resistant Staphylococcus aureus Smith QR54 by twofold agar dilution method; assay type: functional; outline: as §1
Staphylococcus aureus [6] = assay: Antibacterial activity against erythromycin, methicillin and trimethoprim-resistant Staphylococcus aureus Smith 744 by twofold agar dilution method; assay type: functional; outline: as §1

`COc1cc(O)c2c(c1C)C(=O)N1c3ccccc3COC21` (centres undefined) gave an Activity (Escherichia coli) of 0.5 µg/mL, an MIC (Staphylococcus aureus [1]) of over 32 µg/mL and an MIC (Staphylococcus aureus [2]) of over 32 µg/mL. The MIC [3] was over 32 µg/mL, the MIC (Streptococcus pyogenes) was over 32 µg/mL and the MIC (Enterococcus faecium) was over 32 µg/mL.
`COc1cc(O)c2c(c1C)C(=O)N1c3ccc(Cl)cc3CC[C@H]21` was tested, and the Activity (Escherichia coli) was 0.25 µg/mL, the MIC (Staphylococcus aureus [1]) was over 32 µg/mL and the MIC (Staphylococcus aureus [4]) was 16 µg/mL (≈ 48.5 µM). The MIC (Staphylococcus aureus [2]) was over 32 µg/mL, the MIC (Staphylococcus aureus [5]) was 32 µg/mL (≈ 97 µM) and the MIC [3] was 32 µg/mL (≈ 97 µM). For the same molecule, the MIC (Streptococcus pyogenes) was over 32 µg/mL and the MIC (Enterococcus faecium) was over 32 µg/mL.
For `COc1cc(O)c2c(c1C)C(=O)N(c1cccc(N)c1)C2`, the Activity (Escherichia coli) was 2 µg/mL.
With `Oc1cccc(CNc2ccc(Cl)cc2)c1O` the Activity (Escherichia coli) was 16 µg/mL.
Work on `COc1ccc2c(c1)CC[C@@H]1c3c(O)cc(OC)c(C)c3C(=O)N21` yielded an Activity (Escherichia coli) of 0.5 µg/mL, an MIC (Staphylococcus aureus [1]) of 32 µg/mL (≈ 98.4 µM) and an MIC (Staphylococcus aureus [4]) of 8 µg/mL (≈ 24.6 µM). For the same molecule, the MIC (Staphylococcus aureus [2]) was 16 µg/mL (≈ 49.2 µM), the MIC (Staphylococcus aureus [5]) was 16 µg/mL (≈ 49.2 µM) and the MIC (Staphylococcus aureus [6]) was over 32 µg/mL. It also gave an MIC [3] of under 2 µg/mL, an MIC (Streptococcus pyogenes) of over 32 µg/mL and an MIC (Enterococcus faecium) of over 32 µg/mL.
`COc1cc(O)c2c(c1C)C(=O)N(c1ccc3ncccc3c1)C2` was tested, and the Activity (Escherichia coli) was 1 µg/mL.
For `COc1cc(O)c2c(c1C)C(=O)N1c3ccc(C)cc3COC21` (centres undefined), the Activity (Escherichia coli) was 0.25 µg/mL, the MIC (Staphylococcus aureus [1]) was 32 µg/mL (≈ 103 µM) and the MIC (Staphylococcus aureus [4]) was 16 µg/mL (≈ 51.4 µM). The MIC (Staphylococcus aureus [2]) was 16 µg/mL (≈ 51.4 µM), the MIC (Staphylococcus aureus [5]) was 16 µg/mL (≈ 51.4 µM) and the MIC (Staphylococcus aureus [6]) was 32 µg/mL (≈ 103 µM). It also gave an MIC [3] of 2 µg/mL (≈ 6.42 µM), an MIC (Streptococcus pyogenes) of over 32 µg/mL and an MIC (Enterococcus faecium) of over 32 µg/mL.
Molecule `COc1cc(O)c2c(c1C)C(=O)N(c1cccnc1)C2` has an Activity (Escherichia coli) of 2 µg/mL.
`Oc1c(Cl)cc(Cl)cc1CNc1ccc(Cl)cc1` showed an Activity (Escherichia coli) of 16 µg/mL.
`Oc1ccc(Cl)cc1CNc1cc(Cl)cc(Cl)c1` gave an Activity (Escherichia coli) of 4 µg/mL.
In the case of `COc1ccc(N2C(=O)c3c(C)c(OC)cc(O)c3C2C(Cl)C(C)=O)cc1` (centres undefined), the Activity (Escherichia coli) was 63 µg/mL.
In the case of `COc1ccc(N2C(=O)c3c(C)c(OC)cc(O)c3C2CCO)cc1` (centres undefined), the Activity (Escherichia coli) was 4 µg/mL.
In the case of `Oc1ccc(Br)cc1CNc1ccc(Cl)cc1`, the Activity (Escherichia coli) was 16 µg/mL.
In the case of `COc1ccc(N2C(=O)c3c(C)c(OC)cc(O)c3C2c2ccc(CS)o2)cc1` (centres undefined), the Activity (Escherichia coli) was over 63 µg/mL.
Work on `COC(=O)c1c(C)c(OC)cc(O)c1CNc1ccc(Cl)cc1` yielded an Activity (Escherichia coli) of 16 µg/mL.
`COc1ccc(N2C(=O)c3c(C)c(OC)cc(O)c3C2Sc2ccc(C)cc2)cc1` (centres undefined) gave an Activity (Escherichia coli) of 31 µg/mL.
Molecule `COc1cc(O)c2c(c1C)C(=O)N(c1ccc(Cl)c(Cl)c1)C2` has an Activity (Escherichia coli) of 4 µg/mL.
In the case of `COc1cc(O)c2c(c1C)C(=O)N1c3cccnc3COC21` (centres undefined), the Activity (Escherichia coli) was 0.13 µg/mL, the MIC (Staphylococcus aureus [1]) was 1 µg/mL (≈ 3.35 µM) and the MIC (Staphylococcus aureus [4]) was 0.5 µg/mL (≈ 1.68 µM). For the same molecule, the MIC (Staphylococcus aureus [2]) was 1 µg/mL (≈ 3.35 µM), the MIC (Staphylococcus aureus [5]) was 1 µg/mL (≈ 3.35 µM) and the MIC (Staphylococcus aureus [6]) was 2 µg/mL (≈ 6.7 µM). The MIC [3] was 0.5 µg/mL (≈ 1.68 µM), the MIC (Streptococcus pyogenes) was 32 µg/mL (≈ 107 µM) and the MIC (Enterococcus faecium) was over 32 µg/mL.
`COc1ccc(N2C(=O)c3c(C)c(OC)cc(O)c3C2c2ccc(C)o2)cc1` (centres undefined) showed an Activity (Escherichia coli) of over 63 µg/mL.
`COc1cc(O)c2c(c1Br)C(=O)N1c3ccccc3COC21` (centres undefined) showed an Activity (Escherichia coli) of 0.5 µg/mL, an MIC (Staphylococcus aureus [1]) of 2 µg/mL (≈ 5.52 µM) and an MIC (Staphylococcus aureus [4]) of 2 µg/mL (≈ 5.52 µM). The MIC (Staphylococcus aureus [2]) was 2 µg/mL (≈ 5.52 µM), the MIC (Staphylococcus aureus [5]) was 2 µg/mL (≈ 5.52 µM) and the MIC (Staphylococcus aureus [6]) was 4 µg/mL (≈ 11 µM). It also gave an MIC [3] of over 2 µg/mL, an MIC (Streptococcus pyogenes) of 8 µg/mL (≈ 22.1 µM) and an MIC (Enterococcus faecium) of over 32 µg/mL.
Work on `Oc1ccc(Cl)cc1CNc1ccc(Cl)cc1` yielded an Activity (Escherichia coli) of 5 µg/mL, an MIC (Staphylococcus aureus [1]) of 16 µg/mL (≈ 59.7 µM) and an MIC (Staphylococcus aureus [4]) of 16 µg/mL (≈ 59.7 µM). The MIC (Staphylococcus aureus [2]) was 16 µg/mL (≈ 59.7 µM), the MIC (Staphylococcus aureus [5]) was 16 µg/mL (≈ 59.7 µM) and the MIC (Staphylococcus aureus [6]) was 16 µg/mL (≈ 59.7 µM). It also gave an MIC [3] of 16 µg/mL (≈ 59.7 µM), an MIC (Streptococcus pyogenes) of 16 µg/mL (≈ 59.7 µM) and an MIC (Enterococcus faecium) of 16 µg/mL (≈ 59.7 µM).
`CO[C@@H]1[C@@H](OC(N)=O)[C@@H](O)[C@H](Oc2ccc3c(O)c(NC(=O)c4ccc(O)c(CC=C(C)C)c4)c(=O)oc3c2C)OC1(C)C` [NOVOBIOCIN] gave an Activity (Escherichia coli) of 0.25 µg/mL, an MIC (Staphylococcus aureus [1]) of 0.25 µg/mL (≈ 0.408 µM) and an MIC (Staphylococcus aureus [4]) of 8 µg/mL (≈ 13.1 µM). It also gave an MIC (Staphylococcus aureus [2]) of 0.25 µg/mL (≈ 0.408 µM), an MIC (Staphylococcus aureus [5]) of 0.12 µg/mL (≈ 0.196 µM) and an MIC (Staphylococcus aureus [6]) of 0.25 µg/mL (≈ 0.408 µM). It also gave an MIC [3] of 0.12 µg/mL (≈ 0.196 µM), an MIC (Streptococcus pyogenes) of 2 µg/mL (≈ 3.26 µM) and an MIC (Enterococcus faecium) of 8 µg/mL (≈ 13.1 µM).
Molecule `COc1ccc2c(c1)[C@@H](O)C[C@@H]1c3c(O)cc(OC)c(C)c3C(=O)N21` has an Activity (Escherichia coli) of 0.5 µg/mL, an MIC (Staphylococcus aureus [1]) of over 32 µg/mL and an MIC (Staphylococcus aureus [4]) of 16 µg/mL (≈ 46.9 µM). The MIC (Staphylococcus aureus [2]) was 32 µg/mL (≈ 93.7 µM), the MIC (Staphylococcus aureus [5]) was 16 µg/mL (≈ 46.9 µM) and the MIC (Staphylococcus aureus [6]) was over 32 µg/mL. For the same molecule, the MIC [3] was 32 µg/mL (≈ 93.7 µM), the MIC (Streptococcus pyogenes) was over 32 µg/mL and the MIC (Enterococcus faecium) was over 32 µg/mL.
With `COc1ccc(N2C(=O)c3c(C)c(OC)cc(O)c3C2OC)cc1` (centres undefined) the Activity (Escherichia coli) was 16 µg/mL.
`N#Cc1ccc(NCc2cc(Cl)ccc2O)cc1` showed an Activity (Escherichia coli) of 2 µg/mL.
For `COC(=O)CCSC1c2c(O)cc(OC)c(C)c2C(=O)N1c1ccc(OC)cc1` (centres undefined), the Activity (Escherichia coli) was 0.5 µg/mL.
